Source: ChEMBL document CHEMBL4406835, “Discovery of dual-acting opioid ligand and TRPV1 antagonists as novel therapeutic agents for pain” (Eur J Med Chem, 2019)
pEC50, pKi: −log10 of the molar value. Calls of active or inactive are those of the source. The rule behind the calls is not given here.

What was measured:
[1] = tested on: Mus musculus; assay: Antinociceptive activity in ip dosed ICR mouse assessed as reduction in pain response of paw licking and biting pretreated for 30 mins followed by formalin treatment and measures after 0 to 5 mins by formalin test; format: functional
Procedure, shortened: (§1)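 Male ICR mice, 20-25 g, 6-8 per group. Compound i.p. 30 min before 20 μL of 2% formalin in 0.9% saline into dorsal right hindpaw. Licking and biting time summed per 5 min block over 30 min. Early phase 0-5 min, late phase 20-30 min. ED50 derived from dose-response.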

[2] = molecular target: T1, Transient receptor potential cation channel subfamily V member 1 (Homo sapiens, UniProt Q8NER1); assay: Agonist activity at recombinant human TRPV1 expressed in CHO cells assessed as increase in calcium uptake incubated for 5 mins in presence of 45Ca2+ and capsaicin by liquid scintillation counter; format: cell-based; conditions: for EC50: cho
[3] = tested on: Mus musculus; assay: Antinociceptive activity in ICR mouse assessed as reduction in paw licking time at 30 mg/kg, ip pretreated for 30 mins followed by formalin treatment and measures after 20 to 30 mins by formalin test relative to control; format: functional
Procedure, shortened: (§2)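 Male ICR mice, 20-25 g. Compound i.p. 30 min before 20 μL of 2% formalin in 0.9% saline into dorsal right hindpaw. Licking time scored at 0-5 min (early) and 20-30 min (late) and expressed as % decrease versus vehicle. n = 3-4, mean ± SEM.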

[4] = molecular target: T1, Transient receptor potential cation channel subfamily V member 1; assay: Displacement of [3H]RTX from recombinant human TRPV1 expressed in CHO cells incubated for 60 mins by liquid scintillation counter; format: cell-based
Procedure, shortened: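 Pellets from human TRPV1 CHO cells (Tet-Off, induced 48 h) in DPBS with Ca2+/Mg2+ and BSA 0.25 mg/mL. Incubated with [3H]RTX 100 pM and varied competitor, 60 min at 37 °C. Nonspecific binding defined with unlabelled RTX 100 nM. Chilled, glycoprotein added, membranes pelleted by centrifugation, scintillation counted. Ki from Hill equation fit. Mean of ≥3 experiments.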

[5] = tested on: Mus musculus; assay: (§3) Antinociceptive activity in ICR mouse assessed as reduction in paw licking time at 30 mg/kg, ip pretreated with 10 mg/kg, ip mu opioid receptor antagonist, naloxone 15 mins prior to compound treatment and 30 mins later treated with formalin and measured after 0 to 5 mins by formalin test relative to control; format: functional
Procedure, shortened: (§4)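 Male ICR mice, 20-25 g, 3-4 per group. Naloxone 10 mg/kg i.p. given 15 min before test article or vehicle i.p. Formalin paw test 30 min later: 20 μL of 2% formalin into right hindpaw. Licking scored at 0-5 min and 20-30 min and compared with vehicle. Mean ± SEM.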

[6] = molecular target: Mu-type opioid receptor (Homo sapiens, UniProt P35372); assay: Displacement of [3H]-DAMGO from full length human MOR expressed in chem5 cells incubated for 60 mins by liquid scintillation counter; format: cell-based
[7] = tested on: Mus musculus; assay: Antinociceptive activity in ip dosed ICR mouse assessed as reduction in pain response of paw licking and biting pretreated for 30 mins followed by formalin treatment and measures after 20 to 30 mins by formalin test; format: functional; procedure, shortened: as §1
[8] = tested on: Mus musculus; assay: Antinociceptive activity in ip dosed ICR mouse assessed as reduction in capsaicin-induced paw licking pretreated for 30 mins followed by capsaicin treatment and measured for 5 mins; format: functional, organism-based
Procedure, shortened: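 Male ICR mice, 20-25 g, in groups of 3-4. Compound or vehicle given i.p. 30 min before intraplantar capsaicin (3 μg/paw in 10 μl) into the right hind paw. Time spent licking the injected paw is recorded over 5 min. Results are given as mean ± SEM and compared with vehicle.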

[9] = tested on: Mus musculus; assay: Antinociceptive activity in ICR mouse assessed as reduction in capsaicin-induced paw licking at 40 mg/kg, ip pretreated for 30 mins followed by capsaicin treatment and measured for 5 mins relative to control; format: functional
Procedure, shortened: (§5)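 Male ICR mice, 20-25 g, 3-4 per group. Pretreated i.p. with compound or vehicle 30 min before intraplantar capsaicin 3 μg/paw in 10 μL into right hind paw. Licking time recorded for 5 min and expressed as % inhibition versus vehicle. Mean ± SEM.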

[10] = tested on: Mus musculus; assay: as §3, with “after 20” for “after 0”, “to 30” for “to 5”; format: functional; procedure, shortened: as §4
[11] = tested on: Mus musculus; assay: Antinociceptive activity in ICR mouse assessed as reduction in capsaicin-induced paw licking at 20 mg/kg, ip pretreated for 30 mins followed by capsaicin treatment and measured for 5 mins relative to control; format: functional; procedure, shortened: as §5
[12] = tested on: Mus musculus; assay: Antinociceptive activity in ICR mouse assessed as reduction in paw licking time at 30 mg/kg, ip pretreated for 30 mins followed by formalin treatment and measures after 0 to 5 mins by formalin test relative to control; format: functional; procedure, shortened: as §2
[13] = tested on: Mus musculus; assay: Antinociceptive activity in ICR mouse assessed as reduction of pain behaviour at 40 mg/kg, ip pretreated for 30 mins followed by formalin treatment and measured after 20 to 30 mins by formalin test; format: functional, organism-based
Procedure, shortened: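 Male ICR mice, 20-25 g, in groups of 6-8. Compound given i.p. 30 min before 20 μL of 2% formalin in 0.9% saline injected into the dorsal right hindpaw. Licking and biting time is summed in 5-min blocks over 30 min. Late phase is 20-30 min after injection.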

[14] = molecular target: T1, Transient receptor potential cation channel subfamily V member 1; assay: Antagonist activity at recombinant human TRPV1 expressed in CHO cells assessed as as inhibition of capsaicin-induced calcium uptake incubated for 5 mins in presence of 45Ca2+ by liquid scintillation counter; format: cell-based
Procedure, shortened: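 CHO cells stably expressing human TRPV1 (Tet-Off) induced 48 h in tetracycline-free medium. Uptake run in DMEM with BSA 0.25 mg/mL and 45Ca2+ 37 kBq/mL, with capsaicin 30 nM plus increasing test concentrations, 5 min at 37 °C. Cells washed, lysed in RIPA, counted. Four wells per point, Hill fit. ID50 converted to Ki by Cheng-Prusoff. Mean of ≥3 experiments.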

T1 sequence (Q8NER1 whole entry): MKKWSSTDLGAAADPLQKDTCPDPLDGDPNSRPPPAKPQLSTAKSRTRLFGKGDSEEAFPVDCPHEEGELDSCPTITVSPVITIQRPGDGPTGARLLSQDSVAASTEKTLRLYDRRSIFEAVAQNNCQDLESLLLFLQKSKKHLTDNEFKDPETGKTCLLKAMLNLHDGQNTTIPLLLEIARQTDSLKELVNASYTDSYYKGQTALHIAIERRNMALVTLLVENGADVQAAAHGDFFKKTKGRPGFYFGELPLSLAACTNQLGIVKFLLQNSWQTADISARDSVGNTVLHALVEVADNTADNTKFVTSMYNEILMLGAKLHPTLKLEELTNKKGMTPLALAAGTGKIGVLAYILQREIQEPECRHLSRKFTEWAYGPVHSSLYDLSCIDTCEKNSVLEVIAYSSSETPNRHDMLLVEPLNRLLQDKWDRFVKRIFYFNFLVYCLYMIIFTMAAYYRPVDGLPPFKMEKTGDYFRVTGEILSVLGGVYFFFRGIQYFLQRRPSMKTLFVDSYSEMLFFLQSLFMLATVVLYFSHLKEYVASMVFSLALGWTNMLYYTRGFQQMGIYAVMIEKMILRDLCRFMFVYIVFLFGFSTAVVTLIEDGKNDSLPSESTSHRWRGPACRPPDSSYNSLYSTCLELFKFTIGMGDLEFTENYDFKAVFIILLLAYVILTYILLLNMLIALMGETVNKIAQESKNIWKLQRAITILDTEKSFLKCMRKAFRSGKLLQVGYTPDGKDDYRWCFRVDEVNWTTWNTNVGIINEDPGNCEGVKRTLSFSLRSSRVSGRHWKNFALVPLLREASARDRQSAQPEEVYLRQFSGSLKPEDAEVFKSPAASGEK
Mu-type opioid receptor, sequence (P35372 whole entry): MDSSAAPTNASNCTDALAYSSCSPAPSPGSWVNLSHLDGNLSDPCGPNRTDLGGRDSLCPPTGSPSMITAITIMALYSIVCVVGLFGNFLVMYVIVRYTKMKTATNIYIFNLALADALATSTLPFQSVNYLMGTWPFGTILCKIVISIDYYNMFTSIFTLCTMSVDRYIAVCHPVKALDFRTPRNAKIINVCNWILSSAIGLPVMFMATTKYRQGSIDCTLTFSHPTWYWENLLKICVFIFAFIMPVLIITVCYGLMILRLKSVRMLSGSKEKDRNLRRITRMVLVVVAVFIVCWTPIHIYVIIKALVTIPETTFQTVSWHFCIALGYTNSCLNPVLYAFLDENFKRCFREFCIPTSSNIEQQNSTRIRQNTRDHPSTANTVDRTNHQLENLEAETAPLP

With `CN(C)C1(Cc2ccccc2)CCN(c2cc(C(F)(F)F)ccc2CNC(=O)Nc2cccc3ncccc23)CC1` the Activity [1] was “Dose-dependent effect”, the ED50 [1] was 23.9 mg/kg and the EC50 [2] was “Not Active”. For the same molecule, the inhibition in vivo at 30 mg/kg [3] was 90.2%, the pKi [4] was 7.97 and the “inhibition (INH)” value [5] was 5.7%. The pKi [6] was 7.54, the Activity [7] was “Dose-dependent effect” and the ED50 [7] was 10.5 mg/kg. For the same molecule, the inhibition [8] was “Dose-dependent effect”, the inhibition in vivo at 40 mg/kg [9] was 89.6% and the “inhibition (INH)” value [10] was 47.9%. For the same molecule, the inhibition in vivo at 20 mg/kg [11] was 64.8%, the inhibition in vivo at 30 mg/kg [12] was 52.5% and the inhibition [13] was “Active”.

For `CN(C)C1(Cc2ccccc2)CCN(c2cc(C(F)(F)F)ccc2CNC(=O)Nc2ccc(CNS(N)(=O)=O)c(F)c2)CC1`, the EC50 [2] was “Not Active”, the pKi [4] was 7.82 and the pKi [6] was 7.14.

With `CN(C)C1(Cc2ccccc2)CCN(c2cc(C(F)(F)F)ccc2CNC(=O)Nc2ccc(CNS(C)(=O)=O)c(F)c2)CC1` the EC50 [2] was “Not Active”, the pKi [4] was 7.79 and the pKi [6] was 6.49.

In the case of `CN(C)C1(Cc2ccccc2)CCN(c2cc(C(F)(F)F)ccc2CNC(=O)Nc2cccc3ccc(O)cc23)CC1`, the EC50 [2] was “Not Active”, the pKi [4] was 9.34 and the pKi [6] was 6.86.

With `CN(C)C1(Cc2ccccc2)CCN(c2cc(C(F)(F)F)ccc2CNC(=O)Nc2cccc3[nH]c(=O)ccc23)CC1` the EC50 [2] was “Not Active”, the pKi [4] was 8.78 and the pKi [6] was 6.62.

In the case of `CC1CCN(c2nc(C(F)(F)F)ccc2CNC(=O)[C@@H](C)c2ccc(NS(C)(=O)=O)c(F)c2)CC1` (racemic), the EC50 [2] was “Not Active” and the pKi [4] was 8.10.

For `CN(C)C1(Cc2ccccc2)CCN(c2cc(C(F)(F)F)ccc2CNC(=O)Nc2ccc(NS(C)(=O)=O)c(F)c2)CC1`, the EC50 [2] was “Not Active”, the pKi [4] was 5.94 and the pKi [6] was 6.43. For the same molecule, the inhibition [14] was “Active”.

For `CN(C)C1(Cc2ccccc2)CCN(c2cc(C(F)(F)F)ccc2CNC(=O)Nc2ccc3ccncc3c2)CC1`, the EC50 [2] was “Not Active”, the pKi [4] was 8.13 and the pKi [6] was 6.75.

For `CN(C)C1(Cc2ccccc2)CCN(c2cc(C(F)(F)F)ccc2CNC(=O)Nc2ccc3cccnc3c2)CC1`, the EC50 [2] was “Not Active”, the pKi [4] was 7.85 and the pKi [6] was 6.78.

`CN(C)C1(Cc2ccccc2)CCN(c2cc(C(F)(F)F)ccc2CNC(=O)Nc2cccc3c(=O)[nH]ccc23)CC1` was tested, and the pEC50 ([2]; read-out: EC50) was 7.36, the pKi [4] was 6.95 and the pKi [6] was 6.98. The Ki [14] was “Not Active”.

With `CN(C)C1(Cc2ccccc2)CCN(c2cc(C(F)(F)F)ccc2CNC(=O)Nc2cccc3ccncc23)CC1` the EC50 [2] was “Not Active”, the pKi [4] was 7.91 and the pKi [6] was 6.69.

`CN(C)C1(Cc2ccccc2)CCN(c2cc(C(F)(F)F)ccc2CNC(=O)Nc2ccc(CO)c(F)c2)CC1` was tested, and the EC50 [2] was “Not Active”, the pKi [4] was 7.55 and the pKi [6] was 6.62.

With `CN(C)C1(Cc2ccccc2)CCN(c2cc(C(F)(F)F)ccc2CNC(=O)Nc2ccc3c(c2)OCC3)CC1` the EC50 [2] was “Not Active”, the pKi [4] was 7.38 and the pKi [6] was 6.65.

With `CC(C(=O)NCc1ccc(C(F)(F)F)cc1N1CCC(Cc2ccccc2)(N(C)C)CC1)c1ccc(NS(C)(=O)=O)c(F)c1` (configuration not stated) the EC50 [2] was “Not Active”, the pKi [4] was 8.42 and the pKi [6] was 6.37.

In the case of `CN(C)C1(Cc2ccccc2)CCN(c2cc(C(F)(F)F)ccc2CNC(=O)Nc2cccc3cnccc23)CC1`, the EC50 [2] was “Not Active”, the pKi [4] was 9.17 and the pKi [6] was 6.29.

In the case of `CN(C)C1(Cc2ccccc2)CCN(c2cc(C(F)(F)F)ccc2CNC(=O)NCc2ccc(NS(C)(=O)=O)c(F)c2)CC1`, the EC50 [2] was “Not Active”, the pKi [4] was 6.58 and the pKi [6] was 7.12.

`CN(C)C1(Cc2ccccc2)CCN(c2cc(C(F)(F)F)ccc2CNC(=O)Nc2cccc3c2CC(O)CC3)CC1` (configuration not stated) was tested, and the EC50 [2] was “Not Active”, the pKi [4] was 9.02 and the pKi [6] was 6.58.

For `CN(C)C1(Cc2ccccc2)CCN(c2cc(C(F)(F)F)ccc2CNC(=O)Nc2ccc3cnccc3c2)CC1`, the EC50 [2] was “Not Active”, the pKi [4] was 7.21 and the pKi [6] was 7.77.
